Key:
[1] = tested on: Canis familiaris; experiment: Diuretic activity in mongrel dog anesthetized with sodium pentobarbital assessed as urine Na+ level at 10 mg/kg, iv measured after 15 to 45 mins post dose (reference value: 4 to 82 uequiv/min); type: functional, Canis lupus familiaris
[2] = tested on: Canis familiaris; experiment: Diuretic activity in mongrel dog anesthetized with sodium pentobarbital assessed as urine K+ level at 10 mg/kg, iv measured after 15 to 45 mins post dose (reference value: 5 to 104 uequiv/min); type: functional, Canis lupus familiaris
[3] = tested on: Canis familiaris; experiment: Diuretic activity in mongrel dog anesthetized with sodium pentobarbital assessed as urine volume at 10 mg/kg, iv measured after 15 to 45 mins post dose (reference value: 1 to 4 ml/min); type: functional, Canis lupus familiaris
[4] = tested on: Canis familiaris; experiment: Diuretic activity in mongrel dog anesthetized with sodium pentobarbital assessed as urine Na+ level at 1 mg/kg, iv measured after 15 to 45 mins post dose (reference value: 4 to 82 uequiv/min); type: functional, Canis lupus familiaris
[5] = tested on: Canis familiaris; experiment: Diuretic activity in mongrel dog anesthetized with sodium pentobarbital assessed as urine K+ level at 1 mg/kg, iv measured after 15 to 45 mins post dose (reference value: 5 to 104 uequiv/min); type: functional, Canis lupus familiaris
[6] = tested on: Canis familiaris; experiment: Diuretic activity in mongrel dog anesthetized with sodium pentobarbital assessed as urine volume at 1 mg/kg, iv measured after 15 to 45 mins post dose (reference value: 1 to 4 ml/min); type: functional, Canis lupus familiaris
[7] = tested on: Canis familiaris; experiment: Diuretic activity in mongrel dog anesthetized with sodium pentobarbital assessed as urine Cl- level at 1 mg/kg, iv measured after 15 to 45 mins post dose (reference value: 2 to 64 uequiv/min); type: functional, Canis lupus familiaris
[8] = tested on: Canis familiaris; experiment: Diuretic activity in mongrel dog anesthetized with sodium pentobarbital assessed as urine volume at 25 mg/kg, iv measured after 15 to 45 mins post dose (reference value: 1 to 4 ml/min); type: functional, Canis lupus familiaris
[9] = tested on: Canis familiaris; experiment: Diuretic activity in mongrel dog anesthetized with sodium pentobarbital assessed as urine Na+ level at 25 mg/kg, iv measured after 15 to 45 mins post dose (reference value: 4 to 82 uequiv/min); type: functional, Canis lupus familiaris
[10] = tested on: Canis familiaris; experiment: Diuretic activity in mongrel dog anesthetized with sodium pentobarbital assessed as urine K+ level at 25 mg/kg, iv measured after 15 to 45 mins post dose (reference value: 5 to 104 uequiv/min); type: functional, Canis lupus familiaris
[11] = tested on: Canis familiaris; experiment: Diuretic activity in mongrel dog anesthetized with sodium pentobarbital assessed as urine Cl- level at 10 mg/kg, iv measured after 15 to 45 mins post dose (reference value: 2 to 64 uequiv/min); type: functional, Canis lupus familiaris
[12] = tested on: Canis familiaris; experiment: Diuretic activity in mongrel dog anesthetized with sodium pentobarbital assessed as urine Na+ level at 0.1 mg/kg, iv measured after 15 to 45 mins post dose (reference value: 4 to 82 uequiv/min); type: functional, Canis lupus familiaris
[13] = tested on: Canis familiaris; experiment: Diuretic activity in mongrel dog anesthetized with sodium pentobarbital assessed as urine K+ level at 0.1 mg/kg, iv measured after 15 to 45 mins post dose (reference value: 5 to 104 uequiv/min); type: functional, Canis lupus familiaris
[14] = tested on: Canis familiaris; experiment: Diuretic activity in mongrel dog anesthetized with sodium pentobarbital assessed as urine Cl- level at 0.1 mg/kg, iv measured after 15 to 45 mins post dose (reference value: 2 to 64 uequiv/min); type: functional, Canis lupus familiaris
[15] = tested on: Canis familiaris; experiment: Diuretic activity in mongrel dog anesthetized with sodium pentobarbital assessed as urine volume at 0.1 mg/kg, iv measured after 15 to 45 mins post dose (reference value: 1 to 4 ml/min); type: functional, Canis lupus familiaris
[16] = tested on: Canis familiaris; experiment: Diuretic activity in mongrel dog […] assessed as urine volume per 6 hrs at 1.27 mg/kg, po as gelatin capsules relative to control; type: functional, Canis lupus familiaris
Procedure, shortened: (§1)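 Conscious trained female mongrel dogs (8–10 kg), fasted overnight after 100 ml water the day before. On test day 250 ml water orally, then 500 ml 1 h later. Bladder emptied 1 h afterwards and compound or placebo given in gelatin capsules. Voided urine from metabolism cages pooled with catheter urine at 6 h; volume and Na+, K+, Cl− measured; geometric means.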

[17] = tested on: Canis familiaris; experiment: Diuretic activity in mongrel dog assessed as urine K+ level per 6 hrs at 1.27 mg/kg, po as gelatin capsules relative to control
[18] = tested on: Canis familiaris; experiment: Diuretic activity in mongrel dog assessed as urine Na+ level per 6 hrs at 1.27 mg/kg, po as gelatin capsules relative to control
[19] = tested on: Canis familiaris; experiment: Diuretic activity in mongrel dog assessed as urine Cl- level per 6 hrs at 1.27 mg/kg, po as gelatin capsules relative to control
[20] = tested on: Canis familiaris; experiment: Diuretic activity in mongrel trained conscious dog assessed as urine volume per 6 hrs at 0.4 mg/kg, po as gelatin capsules relative to control
[21] = tested on: Canis familiaris; experiment: Diuretic activity in mongrel trained conscious dog assessed as urine K+ level per 6 hrs at 0.4 mg/kg, po as gelatin capsules relative to control
[22] = tested on: Canis familiaris; experiment: Diuretic activity in mongrel trained conscious dog assessed as urine Na+ level per 6 hrs at 0.4 mg/kg, po as gelatin capsules relative to control
[23] = tested on: Canis familiaris; experiment: Diuretic activity in mongrel trained conscious dog assessed as urine Cl- level per 6 hrs at 0.4 mg/kg, po as gelatin capsules relative to control
[24] = tested on: Canis familiaris; experiment: Diuretic activity in mongrel dog assessed as urine volume per 6 hrs at 1 mg/kg, po as gelatin capsules relative to control
[25] = tested on: Canis familiaris; experiment: Diuretic activity in mongrel dog assessed as urine K+ level per 6 hrs at 1 mg/kg, po as gelatin capsules relative to control
[26] = tested on: Canis familiaris; experiment: Diuretic activity in mongrel trained conscious dog assessed as urine Na+ level per 6 hrs at 1 mg/kg, po as gelatin capsules relative to control
[27] = tested on: Canis familiaris; experiment: Diuretic activity in mongrel dog […] assessed as urine Na+ level per 6 hrs at 3 mg/kg, po as gelatin capsules relative to control; type: functional, Canis lupus familiaris; procedure, shortened: as §1
[28] = tested on: Canis familiaris; experiment: Diuretic activity in mongrel dog […] assessed as urine K+ level per 6 hrs at 3 mg/kg, po as gelatin capsules relative to control; type: functional, Canis lupus familiaris; procedure, shortened: as §1
[29] = tested on: Canis familiaris; experiment: Diuretic activity in mongrel dog […] assessed as urine Cl- level per 6 hrs at 3 mg/kg, po as gelatin capsules relative to control; type: functional, Canis lupus familiaris; procedure, shortened: as §1
[30] = tested on: Canis familiaris; experiment: Diuretic activity in mongrel dog […] assessed as urine volume per 6 hrs at 3 mg/kg, po as gelatin capsules relative to control; type: functional, Canis lupus familiaris; procedure, shortened: as §1
[31] = Half life of the compound in DMF-phosphate buffer at pH 7.4 at 25 degC assessed as SH binding in presence of mercaptoacetic acid; type: physicochemical; conditions: DMF-phosphate buffer with mercaptoacetic acid
Procedure, shortened: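 Minutes for half of a standard amount of compound to react with excess mercaptoacetic acid in DMF-phosphate buffer, pH 7.4, 25°.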

[32] = tested on: Canis familiaris; experiment: Diuretic activity in mongrel dog assessed as urine Cl- level per 6 hrs at 1 mg/kg, po as gelatin capsules relative to control

| SMILES | Activity [1] | Activity [2] | Activity [3] | Activity [4] | Activity [5] | Activity [6] | Activity [7] | also measured |
| --- | --- | --- | --- | --- | --- | --- | --- | --- |
| CC(=O)C(=Cc1ccc(OCC(=O)O)cc1)C(C)=O | 336 uEq/min | 106 uEq/min | 4 mL/min |  |  |  |  |  |
| CC(=O)C(=Cc1ccc(OCC(=O)O)cc1Cl)C(C)=O |  |  |  | 1318 uEq/min | 232 uEq/min | 11 mL/min |  |  |
| CC(=O)C(=Cc1ccc(OC(C)C(=O)O)c(Cl)c1Cl)C(C)=O (stereo unspecified) |  |  |  | 847 uEq/min | 71 uEq/min | 8 mL/min |  |  |
| CCC(=O)/C(=C/c1ccc(OCC(=O)O)c(Cl)c1Cl)C(C)=O |  |  |  | 2025 uEq/min | 13 uEq/min | 16 mL/min | 1936 uEq/min |  |
| CCC(=O)C(=Cc1ccc(OCC(=O)O)c(Cl)c1Cl)C(=O)CC |  |  |  | 676 uEq/min | 68 uEq/min | 7 mL/min |  |  |
| CC(=O)C(=Cc1ccc(OCC(=O)O)c(C)c1C)C(C)=O |  |  |  |  | 58 uEq/min |  |  |  |
| CC(=O)C(=Cc1ccc(OCC(=O)O)c2ccccc12)C(C)=O |  |  |  | 393 uEq/min | 104 uEq/min | 4 mL/min |  |  |
| CC(=O)C(=Cc1cc(OCC(=O)O)ccc1Cl)C(C)=O |  |  |  |  |  |  |  | Activity [8]: 1 mL/min |
| CC(=O)C(=Cc1cc(Cl)ccc1OCC(=O)O)C(C)=O | 94 uEq/min | 20 uEq/min | 2 mL/min |  |  |  |  |  |
| CC(=O)C(=Cc1cc(Cl)cc(Cl)c1OCC(=O)O)C(C)=O |  |  |  |  |  |  |  | Activity [9]: 244 uEq/min; Activity [10]: 50 uEq/min; Activity [8]: 3 mL/min |
| CC(=O)/C(=C\c1ccc(OCC(=O)O)c(Cl)c1Cl)C(=O)c1ccccc1 | 583 uEq/min | 105 uEq/min | 6 mL/min |  |  |  |  |  |
| O=C(O)COc1ccc(C=C2C(=O)c3ccccc3C2=O)c(Cl)c1Cl | 118 uEq/min | 44 uEq/min | 2 mL/min |  |  |  |  | Activity [11]: 29 uEq/min |
| O=C(O)COc1ccc(C=C2C(=O)C=CC2=O)c(Cl)c1Cl | 213 uEq/min | 94 uEq/min | 4 mL/min |  |  |  |  |  |
| CSC(c1ccc(OCC(=O)O)c(Cl)c1Cl)C(C(C)=O)C(C)=O (stereo unspecified) |  |  |  | 571 uEq/min | 78 uEq/min | 6 mL/min | 565 uEq/min |  |
| CC(=O)C(C(C)=O)C(SCCO)c1ccc(OCC(=O)O)c(Cl)c1Cl (stereo unspecified) |  |  |  | 405 uEq/min | 80 uEq/min | 5 mL/min | 447 uEq/min |  |
| CC(=O)C(C(C)=O)C(SCC(=O)O)c1ccc(OCC(=O)O)c(Cl)c1Cl (stereo unspecified) |  |  |  | 1569 uEq/min | 178 uEq/min | 4 mL/min | 1628 uEq/min | Activity [12]: 1424 uEq/min; Activity [13]: 173 uEq/min; Activity [14]: 1991 uEq/min; Activity [15]: 13 mL/min; Activity [16]: 750 mL; Activity [17]: 6 milliequivalent; Activity [18]: 27 milliequivalent; Activity [19]: 34 milliequivalent; Activity [20]: 575 mL; Activity [21]: 3 milliequivalent; Activity [22]: 7 milliequivalent; Activity [23]: 8 milliequivalent |
| CC(=O)C(C(C)=O)C(Sc1ccccc1C(=O)O)c1ccc(OCC(=O)O)c(Cl)c1Cl (stereo unspecified) |  |  |  | 802 uEq/min | 124 uEq/min | 7 mL/min | 913 uEq/min |  |
| CC(=O)C(Cc1ccc(OCC(=O)O)c(Cl)c1Cl)C(C)=O | 198 uEq/min | 35 uEq/min | 3 mL/min |  |  |  |  | Activity [11]: 241 uEq/min |
| CC(=O)C(=Cc1ccc(OCC(=O)O)c(Cl)c1Cl)C(C)=O |  |  |  |  | 104 uEq/min | 19 mL/min |  | Activity [12]: 984 uEq/min; Activity [13]: 87 uEq/min; Activity [15]: 9 mL/min; Activity [24]: 492 mL; Activity [25]: 7 milliequivalent; Activity [20]: 762 mL; Activity [26]: 30 milliequivalent; Activity [21]: 6 milliequivalent |
| C=C(CC)C(=O)c1ccc(OCC(=O)O)c(Cl)c1Cl [ETHACRYNIC ACID] | 2989 uEq/min | 194 uEq/min | 22 mL/min | 188 uEq/min | 52 uEq/min | 6 mL/min | 244 uEq/min | Activity [11]: 3324 uEq/min; Activity [27]: 37 milliequivalent; Activity [28]: 7 milliequivalent; Activity [29]: 42 milliequivalent; Activity [30]: 571 mL; half-life [31]: < 1 min; Activity [24]: 560 mL; Activity [25]: 5 milliequivalent; Activity [32]: 26 milliequivalent; Activity [26]: 21 milliequivalent |
